Laboratory results taken from ChEMBL document CHEMBL1287651, “Synthesis and in vitro antibacterial activity of fluoroquinolone derivatives containing 3-(N'-alkoxycarbamimidoyl)-4-(alkoxyimino) pyrrolidines” (2010).
Values after ≈ are worked out from the molar mass of the structure shown.

Experiments:
Format in all cases: functional
[1] = system: Staphylococcus epidermidis; test: Antibacterial activity against methicillin-sensitive Staphylococcus epidermidis 09-6 after 18 to 24 hrs by twofold serial dilution method
Summary of the method: (§1)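 Standard twofold serial agar dilution method on agar media for MIC determination. Screened against representative Gram-positive and Gram-negative strains. Levofloxacin and GMFX served as control drugs.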

[2] = system: Staphylococcus epidermidis; test: Antibacterial activity against methicillin-resistant Staphylococcus epidermidis 09-2 after 18 to 24 hrs by twofold serial dilution method; summary of the method: as §1
[3] = system: Staphylococcus epidermidis; test: Antibacterial activity against methicillin-resistant Staphylococcus epidermidis 09-3 after 18 to 24 hrs by twofold serial dilution method; summary of the method: as §1
[4] = system: Klebsiella pneumoniae; test: Antibacterial activity against Klebsiella pneumoniae 09-21 after 18 to 24 hrs by twofold serial dilution method
Summary of the method: (§2)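 MIC determined by the standard twofold serial dilution method on agar media, screening against Gram-positive and Gram-negative strains. Levofloxacin and gemifloxacin were run alongside as reference drugs.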

[5] = system: Klebsiella pneumoniae; test: Antibacterial activity against Klebsiella pneumoniae 09-22 after 18 to 24 hrs by twofold serial dilution method; summary of the method: as §2
[6] = system: Enterococcus faecalis; test: Antibacterial activity against Enterococcus faecalis 08-12 after 18 to 24 hrs by twofold serial dilution method; summary of the method: as §2
[7] = system: Escherichia coli; test: Antibacterial activity against Escherichia coli ATCC 25922 after 18 to 24 hrs by twofold serial dilution method; summary of the method: as §2
[8] = system: Klebsiella pneumoniae; test: Antibacterial activity against Klebsiella pneumoniae 09-23 after 18 to 24 hrs by twofold serial dilution method; summary of the method: as §2
[9] = system: Streptococcus pneumoniae; test: Antibacterial activity against Streptococcus pneumoniae 08-4 after 18 to 24 hrs by twofold serial dilution method; summary of the method: as §2
[10] = system: Escherichia coli; test: Antibacterial activity against Escherichia coli 08-22 after 18 to 24 hrs by twofold serial dilution method; summary of the method: as §2
[11] = system: Escherichia coli; test: Antibacterial activity against Escherichia coli 08-21 after 18 to 24 hrs by twofold serial dilution method; summary of the method: as §2
[12] = system: Pseudomonas aeruginosa; test: Antibacterial activity against Pseudomonas aeruginosa 09-33 after 18 to 24 hrs by twofold serial dilution method; summary of the method: as §2
[13] = system: Streptococcus pneumoniae; test: Antibacterial activity against Streptococcus pneumoniae 08-2 after 18 to 24 hrs by twofold serial dilution method; summary of the method: as §2
[14] = system: Enterococcus faecium; test: Antibacterial activity against Enterococcus faecium 08-2 after 18 to 24 hrs by twofold serial dilution method; summary of the method: as §2
[15] = system: Pseudomonas aeruginosa; test: Antibacterial activity against Pseudomonas aeruginosa ATCC 27853 after 18 to 24 hrs by twofold serial dilution method; summary of the method: as §2
[16] = system: Enterococcus faecium; test: Antibacterial activity against Enterococcus faecium 08-7 after 18 to 24 hrs by twofold serial dilution method; summary of the method: as §2
[17] = system: Staphylococcus aureus; test: Antibacterial activity against methicillin-resistant Staphylococcus aureus 08-1 after 18 to 24 hrs by twofold serial dilution method; summary of the method: as §1
[18] = system: Staphylococcus epidermidis; test: Antibacterial activity against methicillin-resistant Staphylococcus epidermidis 09-4 after 18 to 24 hrs by twofold serial dilution method; summary of the method: as §1
[19] = system: Staphylococcus aureus; test: Antibacterial activity against methicillin-sensitive Staphylococcus aureus 08-2 after 18 to 24 hrs by twofold serial dilution method; summary of the method: as §1
[20] = system: Enterococcus faecalis; test: Antibacterial activity against Enterococcus faecalis 08-10 after 18 to 24 hrs by twofold serial dilution method; summary of the method: as §2
[21] = system: Pseudomonas aeruginosa; test: Antibacterial activity against Pseudomonas aeruginosa 09-35 after 18 to 24 hrs by twofold serial dilution method; summary of the method: as §2
[22] = system: Pseudomonas aeruginosa; test: Antibacterial activity against Pseudomonas aeruginosa 09-32 after 18 to 24 hrs by twofold serial dilution method; summary of the method: as §2
[23] = system: Staphylococcus aureus; test: Antibacterial activity against Staphylococcus aureus ATCC […] after 18 to 24 hrs by twofold serial dilution method; summary of the method: as §2
[24] = system: Pseudomonas aeruginosa; test: Antibacterial activity against Pseudomonas aeruginosa 09-34 after 18 to 24 hrs by twofold serial dilution method; summary of the method: as §2
[25] = system: Staphylococcus epidermidis; test: Antibacterial activity against methicillin-sensitive Staphylococcus epidermidis 09-3 after 18 to 24 hrs by twofold serial dilution method; summary of the method: as §1

Structure (SMILES) | MIC [1] [mg/L] | MIC [2] [mg/L] | MIC [3] [mg/L] | MIC [4] [mg/L] | MIC [5] [mg/L] | MIC [6] [mg/L] | MIC [7] [mg/L] | MIC [8] [mg/L] | MIC [9] [mg/L] | MIC [10] [mg/L] | MIC [11] [mg/L] | MIC [12] [mg/L] | MIC [13] [mg/L] | MIC [14] [mg/L] | MIC [15] [mg/L] | MIC [16] [mg/L] | MIC [17] [mg/L] | MIC [18] [mg/L] | MIC [19] [mg/L] | MIC [20] [mg/L] | other results
CO/N=C1\CN(c2c(F)cc3c(=O)c(C(=O)O)cn4c3c2OC[C@@H]4C)CC1/C(N)=N\O (stereo not given in full) | 0.25 (≈ 0.577 µM) | 0.25 (≈ 0.577 µM) | 0.25 (≈ 0.577 µM) | > 128 | 16 (≈ 36.9 µM) | > 128 | 128 (≈ 295 µM) | > 128 | 16 (≈ 36.9 µM) | > 128 | > 128 | > 128 | 0.25 (≈ 0.577 µM) | > 128 | 32 (≈ 73.8 µM) | > 128 | 0.25 (≈ 0.577 µM) | 0.25 (≈ 0.577 µM) | 4 (≈ 9.23 µM) | > 128 | MIC [21]: 128 mg/L (≈ 295 µM); MIC [22]: 64 mg/L (≈ 148 µM); MIC [23]: 0.125 mg/L (≈ 0.288 µM); MIC [24]: > 128 mg/L; MIC [25]: 0.25 mg/L (≈ 0.577 µM)
CCO/N=C1\CN(c2c(F)cc3c(=O)c(C(=O)O)cn(CCF)c3c2F)CC1/C(N)=N\O (stereo not given) | 0.5 (≈ 1.1 µM) | 4 (≈ 8.78 µM) | 0.5 (≈ 1.1 µM) | > 128 | 4 (≈ 8.78 µM) | > 128 | 128 (≈ 281 µM) | > 128 | 0.5 (≈ 1.1 µM) | > 128 | > 128 | > 128 | 4 (≈ 8.78 µM) | > 128 | 8 (≈ 17.6 µM) | > 128 | 0.5 (≈ 1.1 µM) | 0.5 (≈ 1.1 µM) | 0.5 (≈ 1.1 µM) | 4 (≈ 8.78 µM) | MIC [21]: 16 mg/L (≈ 35.1 µM); MIC [22]: 16 mg/L (≈ 35.1 µM); MIC [23]: 0.5 mg/L (≈ 1.1 µM); MIC [24]: > 128 mg/L; MIC [25]: 0.5 mg/L (≈ 1.1 µM)
CO/N=C1\CN(c2nc3c(cc2F)c(=O)c(C(=O)O)cn3-c2ccc(F)cc2F)CC1/C(N)=N\OC (stereo not given) | 0.25 (≈ 0.496 µM) | 0.5 (≈ 0.991 µM) | 0.25 (≈ 0.496 µM) | > 128 | 1 (≈ 1.98 µM) | > 128 | 128 (≈ 254 µM) | > 128 | 0.25 (≈ 0.496 µM) | > 128 | > 128 | > 128 | 16 (≈ 31.7 µM) | > 128 | 128 (≈ 254 µM) | > 128 | 0.25 (≈ 0.496 µM) | 0.25 (≈ 0.496 µM) | 0.25 (≈ 0.496 µM) | > 128 | MIC [21]: 128 mg/L (≈ 254 µM); MIC [22]: 128 mg/L (≈ 254 µM); MIC [23]: 0.5 mg/L (≈ 0.991 µM); MIC [24]: > 128 mg/L; MIC [25]: 0.5 mg/L (≈ 0.991 µM)
